MBD2 inh – blocks human MBD2 binding to methylated DNA; TR-FRET, MBD2 binding to methylated oligonucleotide; AID 686964; Q9UBB5; 370,000 tested, 0.31% active; inhibition, % at 4.4 µM; in the data active means inhibition above about 13%
UHRF1 MBD2 ctr – UHRF1 methyl-DNA binding inhibition; UHRF1 binding to methylated oligo, TR-FRET; inhibition, % at 4.4 µM; 370,000 tested, 0.75% active; in the data active means inhibition above about 21%;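 further: UHRF1 SRA domain binding a hemimethylated CpG hairpin DNA probe; 0% = median of test compound wells and 100% = reference inhibitor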
Target sequence (Q96T88 whole entry, looked up, the tested form may be a part): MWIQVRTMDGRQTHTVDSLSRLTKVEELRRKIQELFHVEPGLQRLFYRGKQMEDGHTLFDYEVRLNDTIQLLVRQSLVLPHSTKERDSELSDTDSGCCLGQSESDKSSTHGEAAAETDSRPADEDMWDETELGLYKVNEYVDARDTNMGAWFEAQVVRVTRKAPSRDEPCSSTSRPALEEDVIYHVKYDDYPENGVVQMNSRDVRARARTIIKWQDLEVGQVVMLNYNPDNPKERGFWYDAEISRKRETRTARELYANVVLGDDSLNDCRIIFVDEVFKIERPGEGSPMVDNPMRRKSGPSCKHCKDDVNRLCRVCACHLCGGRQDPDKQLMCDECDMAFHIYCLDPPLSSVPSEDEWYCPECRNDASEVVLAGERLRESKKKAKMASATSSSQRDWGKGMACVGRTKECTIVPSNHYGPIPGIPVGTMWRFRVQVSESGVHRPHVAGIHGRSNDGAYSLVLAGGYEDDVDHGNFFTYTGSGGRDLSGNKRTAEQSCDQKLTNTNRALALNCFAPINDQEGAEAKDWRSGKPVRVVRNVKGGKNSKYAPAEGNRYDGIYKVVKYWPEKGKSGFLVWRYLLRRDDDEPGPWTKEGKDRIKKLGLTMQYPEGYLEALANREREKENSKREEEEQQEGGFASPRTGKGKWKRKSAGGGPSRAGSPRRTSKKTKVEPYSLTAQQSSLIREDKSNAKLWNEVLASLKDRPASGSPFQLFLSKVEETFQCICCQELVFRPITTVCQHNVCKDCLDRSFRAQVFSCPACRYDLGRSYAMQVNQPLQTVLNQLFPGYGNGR
LEDGF integ inh – blocks HIV-1 LEDGF/p75-dependent DNA integration; inhibition, % at 3.7 µM; TR-FRET IN-LEDGF/p75 DNA integration, Eu/Cy5; 370,000 tested, 0.64% active;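 active means inhibition above the screen-wide mean plus 3 SD, cut at about 13% in these data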;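 further: signal is the Cy5 over europium emission ratio at 671 and 618 nm; 0% = plate median of compound wells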
TDP2 absorb – blocks human TDP2 phosphodiesterase activity | inhibition, % at 12.8 µM | 370,000 tested, 0.34% active | O95551 | recombinant TDP2, T5PNP hydrolysis, p-nitrophenol absorbance 415 nm | AID 720702;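 active means inhibition above the mean of all tested compounds plus 3 SD, set per campaign, cut at about 25% in these data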;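 further: 0% = DMSO with enzyme and 100% = buffer with substrate but no TDP2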
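Assay system: recombinant human TDP2 / Reagent: T5PNP substrate at 5 mM, a TopII-DNA adduct mimic / Measured by: epi absorbance from released p-nitrophenol / Evaluation: % inhibition relative to enzyme-containing and enzyme-free wells / Control set: enzyme-free and DMSO wells / Replicates: each compound tested once, singlicate / Schedule: enzyme reaction with compound for 2 h at 37 °C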
UHRF1 DNA bind – counter-screen for MBD2 inhibitors: human UHRF1 methylated DNA binding inhibitors; shares compounds with MBD2 inh; AID 720530; 1,000 tested, 25% active; inhibition, % at 4.4 µM; UHRF1 binding to methylated oligonucleotide, TR-FRET; in the data active means inhibition above about 21%;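 further: UHRF1 SRA domain binding a labeled hemimethylated CpG hairpin DNA; 0% = vehicle only and 100% = reference inhibitor with vehicle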
MBD2 DBD conf – MBD2-DBD methyl-DNA binding inhibition, TR-FRET confirmation; 1,000 tested, 26% active; TR-FRET MBD2-DBD binding to methylated oligonucleotide; inhibition, % at 4.4 µM; AID 720531; shares compounds with MBD2 inh
TDP2 confirm – confirmation of human TDP2 inhibitors | shares compounds with TDP2 absorb | recombinant human TDP2, absorbance read-out | inhibition, % at 12.8 µM | 1,100 tested, 22% active | AID 743263; in the data active means inhibition above about 25%;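 further: 0% = vehicle with enzyme and 100% = no enzyme buffer only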
IN multimer act – counter-screen for LEDGF/p75 integration inhibitors: HIV-1 integrase multimerization activators | shares compounds with LEDGF integ inh | TR-FRET HIV-1 integrase multimerization, biochemical | activation, % at 7.7 µM | 2,000 tested, 17% active | AID 1053131; in the data active means activation above about 8.9%
TR-FRET interf – counter-screen for LEDGF/p75 integration inhibitors: TR-FRET optical interference. shares compounds with LEDGF integ inh. TR-FRET optical interference counterscreen, HIV-1 IN multimerization. inhibition, % at 7.7 µM. 2,000 tested, under 10 active;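 active means inhibition above the mean over all tested compounds plus 3 SD, which no compound reached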;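 further: 0% = integrase with antibodies and DMSO and 100% = antibodies without integrase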
IN-LEDGF confirm – LEDGF/p75-dependent HIV-1 integration inhibition, confirmation | shares compounds with LEDGF integ inh | TR-FRET LEDGF/p75-dependent HIV-1 integration, biochemical | inhibition, % at 3.7 µM | 2,000 tested, 36% active
* marks the source's active call; other numbers are inactive results; . = no result given. In the library only some 1.6% were active in any assay of this set; here they are far more common. Unless noted, no stated cut-off is given here; in the data, active means inhibition above about 14%; inactive means the rest.

SMILES	MBD2 inh	UHRF1 MBD2 ctr	LEDGF integ inh	TDP2 absorb	UHRF1 DNA bind	MBD2 DBD conf	others
COc1ccc(S(=O)(=O)/N=C2/NC(=O)/C(=C/c3ccco3)S2)cc1	22*	76*	39*	10	19	3	IN multimer act=1;TR-FRET interf=-6;IN-LEDGF confirm=12
Cc1cc2c(cc1C)C(=O)C(Br)=C(N)C2=O	-15	-17	1	9	.	.
COc1cccc(CN2CCN(Cc3ccc4c(NC(C)=O)cccc4n3)CC2CCO)c1 (stereo not given)	-3	4	0	-6	.	.
Nn1cnnc1N/N=C/c1ccccc1C(F)(F)F	-1	7	47*	51*	.	.	TDP2 confirm=-2;IN multimer act=2;TR-FRET interf=-7;IN-LEDGF confirm=-6
Brc1ccc2c(c1)-c1ccccc1C1=NCCN12	13	-11	-3	-7	.	.
C[C@@H](NC(=O)Cn1cnc2c(NCc3ccccc3)ncnc21)c1cccc2ccccc12	2	0	3	2	.	.
Nn1cnnc1N/N=C/c1ccc(Cl)c([N+](=O)[O-])c1	3	10	44*	75*	.	.	TDP2 confirm=37*;IN multimer act=1;TR-FRET interf=-3;IN-LEDGF confirm=7
O=[N+]([O-])c1ccc(CN2CCN(c3ccccc3)CC2)o1	0	-3	-2	20	.	.
O=c1c(O)cccc2cc(O)c(O)c(O)c12	87*	94*	88*	28*	94*	91*	TDP2 confirm=17
Cc1n[nH]c(=S)n(NC(=O)/C=C/C(=O)Nn2c(=S)[nH]nc(C)c2=O)c1=O	15*	41*	14*	2	16	9	IN multimer act=8;TR-FRET interf=-42;IN-LEDGF confirm=29*
CCOC(=O)C1(CCOC)CCN(Cc2cnc(-c3cccc(C)c3)nc2)CC1	5	0	5	-2	.	.
CC(OC(=O)CC1CC2CCC1C2)C(=O)Nc1ccc(N2CCOCC2)cc1 (stereo not given)	-10	-3	-1	11	.	.
COc1ccc(N2CCN(C(=O)C3CCCN(S(=O)(=O)c4ccc5c(c4)oc(=O)n5C)C3)CC2)cc1 (stereo not given)	3	2	-7	-16	.	.
O=C1OC(c2ccc(Cl)cc2)=N/C1=C\C=C\c1ccco1	14*	40*	36*	13	11	0	IN multimer act=-1;TR-FRET interf=4;IN-LEDGF confirm=-1
Clc1cccc(Cl)c1CSc1nnc2ccccn12	-1	5	-1	-9	.	.
Cc1ccc(S(=O)(=O)Nc2ccc(O)c3ccccc23)c(C)c1	-9	-5	14*	29*	.	.	TDP2 confirm=10;IN multimer act=4;TR-FRET interf=-14;IN-LEDGF confirm=2
O=S(=O)(Nc1cc2nc3ccccc3nc2n1Cc1ccccc1)c1ccc(Cl)cc1	16*	16	24*	107*	1	18*	TDP2 confirm=93*;IN multimer act=1;TR-FRET interf=-3;IN-LEDGF confirm=73*
CCCCc1c(-c2ccccc2OC)ncn1Cc1ccc(OC)cc1	-1	3	1	3	.	.
CCOc1ccc(N=C2C(=O)Nc3ccc(C)c(Br)c32)cc1	-16	-10	-2	13	.	.
c1ccc2c(c1)nnn2Cc1nnc2sc(-c3ccncc3)nn12	1	-3	-3	5	.	.
Cc1cc(C)c2c(N)c(C(=O)C(C)(C)C)sc2n1	5	9	1	3	.	.
O=C(NC(=S)Nc1ccc(Br)cn1)c1cccs1	14*	37*	19*	-2	4	0	IN multimer act=-3;TR-FRET interf=9;IN-LEDGF confirm=-1
Nc1ccc2nc(-c3cccc(-c4nc5ccc(N)cc5[nH]4)c3)[nH]c2c1	14*	26*	16*	-5	4	4	IN multimer act=60*;TR-FRET interf=-213;IN-LEDGF confirm=-11
CN(C(=O)c1cccs1)c1ccccc1C(=O)O	16*	32*	12	42*	8	4	TDP2 confirm=5
Cc1ccc(C(=O)NCCN(C)C)c(C)c1	7	4	-3	-6	.	.
SMILES	MBD2 inh	UHRF1 MBD2 ctr	LEDGF integ inh	TDP2 absorb	UHRF1 DNA bind	MBD2 DBD conf	others
N[C@@H](Cc1ccc(O)c(O)c1)C(=O)O	34*	67*	89*	8	96*	59*	IN multimer act=53*;TR-FRET interf=-267;IN-LEDGF confirm=93*
CCOc1ccc(NC(=O)NN2C(C)CCCC2C)cc1 (stereo not given)	102*	-4	5	-14	7	0
Nc1c(C(=O)NCC2CCCO2)sc2nc3c(c(-c4ccco4)c12)CC/C3=C\c1ccco1 (stereo not given)	21*	42*	65*	-1	92*	106*	IN multimer act=54*;TR-FRET interf=-193;IN-LEDGF confirm=85*
CN1CCCCc2c1nc1c(c2N)CCCC1	-1	1	-2	9	.	.
CC1=NN(c2ccccc2)C(=O)C1	18*	18	31*	66*	6	1	TDP2 confirm=8;IN multimer act=1;TR-FRET interf=-4;IN-LEDGF confirm=1
Cc1ccc(NC2=C/C(=N/S(=O)(=O)c3cccs3)c3ccccc3C2=O)cc1C	1	-3	5	-1	.	.
COc1ccc(CNC(=O)CCSCc2ccccc2Cl)c(OC)c1	0	-1	2	11	.	.
COc1ccc(Cn2c(N)c(C#N)c3nc4ccccc4nc32)cc1	-3	0	8	37*	.	.	TDP2 confirm=-1
CCN1CCN(C(=O)Nc2ccccc2OC)CC1	14*	-1	1	7	3	2
COc1cccc2cc(-c3cc(=O)oc4cc(C)c(OCC(C)=O)cc34)oc12	2	0	0	-17	.	.
O=C(O)CCN=Cc1c(O)c2ccccc2oc1=O	-3	2	1	8	.	.
CCc1ccc2c(CN3CCN(S(=O)(=O)c4cccs4)CC3)cc(=O)oc2c1	-7	4	-1	-19	.	.
Cc1nonc1N1CCN(Cc2cn[nH]c2-c2ccc(F)cc2F)CC1	2	0	-1	6	.	.
CC(C)CN(C(=O)CSc1nc2ccccc2c(=O)[nH]1)c1c(N)n(CC(C)C)c(=O)[nH]c1=O	25*	-2	-2	2	4	2
NC(=S)N=Nc1c(O)cc(O)c2[nH]c(=O)ccc12	15*	42*	30*	52*	17	10	TDP2 confirm=44*
N#C/C(=C\c1ccc(O)c(O)c1)C(=O)Nc1cccc2ncccc12	21*	28*	49*	-9	13	11	IN multimer act=72*;TR-FRET interf=-256;IN-LEDGF confirm=85*
COc1cc(/C=C(\C#N)C(=O)c2ccc(O)c(O)c2)cc(I)c1O	22*	58*	90*	12	3	-6	IN multimer act=22*;TR-FRET interf=-108;IN-LEDGF confirm=82*
Cc1[nH][nH]c(=O)c1C(c1cc(Br)ccc1O)c1c(C)[nH][nH]c1=O	53*	-8	-2	30*	2	1	TDP2 confirm=16
C/C(CC(=O)Nc1ccc(Cl)cc1Cl)=N\NC(N)=S	-3	1	-2	-8	.	.
CC1OC(Nc2cccc3ccccc23)C(O)C(O)C1O (stereo not given)	-8	-5	36*	34*	.	.	TDP2 confirm=14;IN multimer act=3;TR-FRET interf=-13;IN-LEDGF confirm=5
